“Also recorded” adds a separate entry of the source.
Assays:
HT22 cells [1] = assay: FITC-Aβ42O binding/uptake in HT22 cells; type: cell-based, mouse; conditions: FITC-Aβ42O 0.1 μM, 2 h; MAB1965 1 : 500, MnCl2 0.5 mM or MgCl2 5 mM; n=4 replicates
HT22 cells [2] = assay: Mitosox-Red mitochondrial superoxide imaging; type: cell-based, mouse; conditions: Aβ42O 1 μM, 2 h, n=6
Summary of the method: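 Following 45 min (methods; 1 h per legend) pretreatment ± HUTS-4 (1:250), MAB1965 (1:250) or Nox inhibitor III (40 nM), HT22 cells received Aβ42 oligomers (1 μM, 2 h). Washed, given Mitosox-Red at 5 μM final in PBS for 15 min at 37°C, washed again, fixed and imaged by confocal microscopy with identical settings.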

HT22 cells [3] = assay: H2DCF general ROS imaging; type: cell-based, mouse; conditions: Aβ42O 1 μM, 2 h, n=6
Summary of the method: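 HT22 cells pretreated 45 min (methods; legend gives 1 h) with or without HUTS-4 (1:250), MAB1965 (1:250) or Nox inhibitor III (40 nM), then Aβ42 oligomers (1 μM, 2 h). After PBS wash, loaded with H2DCF at 50 nM final in HBSS for 15 min at 37°C. Live-cell fluorescence imaging at 37°C under identical acquisition settings.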

HT22 cells [4] = assay: JC-1 mitochondrial membrane potential imaging; type: cell-based, mouse; conditions: Aβ42O 1 μM, 2 h; HUTS-4 1 : 250, MAB1965 1 : 250, Nox inhibitor 40 nM; n=6
Summary of the method: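 HT22 cells pre-exposed 45 min (methods; legend says 1 h) to HUTS-4 (1:250), MAB1965 (1:250), Nox inhibitor III (40 nM) or none, then Aβ42 oligomers (1 μM, 2 h). Washed, incubated with JC-1 (0.5 μM final, PBS) 15 min at 37°C. Live-cell imaging at 37°C; membrane potential expressed as green/red ratio.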

14-3-3/SSH1 complex = assay: 14-3-3/SSH1 complex, co-immunoprecipitation in HT22 cells; type: cell-based, mouse (HT22 mouse cell line); conditions: Aβ42O 1 μM, 2 h
[5] = target: β1-integrin-Fc (extracellular domain fused with human IgG-Fc) (Homo sapiens, UniProt P05556); assay: ELISA binding of biotin-Aβ42 to purified β1-integrin-Fc; conditions: n=4 replicates
β1-integrin-Fc (extracellular domain fused with human IgG-Fc), sequence (P05556 21-728): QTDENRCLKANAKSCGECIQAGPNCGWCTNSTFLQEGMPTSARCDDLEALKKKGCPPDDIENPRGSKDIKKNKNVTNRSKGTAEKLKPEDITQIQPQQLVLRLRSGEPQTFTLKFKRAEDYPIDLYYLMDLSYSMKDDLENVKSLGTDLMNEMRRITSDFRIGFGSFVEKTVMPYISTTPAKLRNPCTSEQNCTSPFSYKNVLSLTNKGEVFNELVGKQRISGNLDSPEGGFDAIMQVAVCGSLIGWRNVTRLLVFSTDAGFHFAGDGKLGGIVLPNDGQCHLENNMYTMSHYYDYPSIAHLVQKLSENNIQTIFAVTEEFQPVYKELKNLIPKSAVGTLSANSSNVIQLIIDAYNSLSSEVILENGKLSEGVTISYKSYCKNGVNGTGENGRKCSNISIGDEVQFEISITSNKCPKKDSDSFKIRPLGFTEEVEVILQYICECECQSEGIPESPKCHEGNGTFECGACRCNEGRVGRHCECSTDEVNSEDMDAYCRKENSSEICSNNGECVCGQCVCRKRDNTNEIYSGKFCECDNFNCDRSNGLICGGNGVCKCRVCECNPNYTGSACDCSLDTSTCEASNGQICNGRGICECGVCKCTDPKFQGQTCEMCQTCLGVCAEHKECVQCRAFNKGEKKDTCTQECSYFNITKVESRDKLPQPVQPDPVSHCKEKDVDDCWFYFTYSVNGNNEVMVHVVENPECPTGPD

[6] = test system: DIV21 primary hippocampal neurons; assay: FITC-Aβ42O binding to DIV21 primary hippocampal neurons; type: cell-based; conditions: 100 nM FITC-Aβ42O, 1 h, 37 °C
PrP^c = type: cell-based, mouse (HT22 mouse cell line)
HT22 cells [7] = assay: Annexin V/PI apoptosis assay, HT22 cells; type: cell-based, mouse; conditions: Aβ42O 1 μM, 24 h / 18 h, 1% FBS; n=4 replicates
Summary of the method: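 HT22 cells transfected for 48 h with Lipofectamine 2000 with control or SSH1 siRNA (100 nM final), then exposed to Aβ42 oligomers (1 μM, 18 h) in 1% FBS medium. Cells stained on coverslips with FITC-Annexin V and propidium iodide for 20 min at 25°C in the dark, PBS-washed and imaged by fluorescence confocal microscopy. Annexin V marks early apoptosis, PI late apoptosis.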

Cofilin (mitochondrial) = assay: Translocation of Cofilin to mitochondria in HT22 cells; type: cell-based, mouse (HT22 mouse cell line); conditions: Aβ42O 1 μM; 0, 2, 4 h; n=4 replicates
Summary of the method: (§1)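 HT22 cells exposed to Aβ42 oligomers (1 μM) for 0, 2 or 4 h. Intact mitochondria separated from cytosol with a commercial isolation kit. Protein measured by BCA. Equal amounts run on SDS-PAGE, blotted to nitrocellulose, probed and detected by peroxidase secondary/ECL. Bands quantified densitometrically; n=4 replicates, t-test.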

Vinculin = assay: FC-enriched fractionation of primary cortical neurons, Vinculin; type: cell-based, mouse; conditions: Aβ42O 1 μM, 2 h, n=3 replicates
Summary of the method: (§2)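 DIV14 cortical neurons from P0 WT or Cofilin+/− pups given Aβ42 oligomers (1 μM, 2 h). Cytosol extracted with saponin buffer (0.1% saponin, 25 mM HEPES, 75 mM potassium acetate) 10 min on ice; residue taken up in 2× SDS sample buffer with sonication (focal-contact fraction). Talin/Vinculin immunoblotted and normalized to vehicle controls set at 100%; n=3, t-test.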

SSH1/Cofilin complex = assay: SSH1/Cofilin complex, co-immunoprecipitation in HT22 cells; type: cell-based, mouse (HT22 mouse cell line); conditions: Aβ42O 1 μM, 2 h; n=3 replicates
Talin [8] = assay: FC-enriched fractionation of primary cortical neurons, Talin; type: cell-based, mouse; conditions: Aβ42O 1 μM, 2 h, n=3 replicates
Summary of the method: as §2

activated β1-integrin = assay: FITC-HUTS-4 staining of activated β1-integrin in primary hippocampal neurons; type: cell-based; conditions: DIV14 fixed and permeabilized neurons; Aβ42O 1 μM, 2 h; n=4 replicates
[9] = test system: transferrin receptor (TfR); assay: Cell surface biotinylation, surface TfR in HT22 cells; type: cell-based, mouse (HT22 mouse cell line); conditions: Aβ42O 1 μM, 2 h or FN coating; surface/total; n⩾3 replicates
[10] = SDS-PAGE/immunoblotting of Aβ42 oligomer preparations; type: physicochemical; conditions: immunoblotting of Aβ42O preparation
β1-integrin = type: cell-based, mouse (HT22 mouse cell line); conditions: Aβ42O 1 μM, 2 h; direct immunoblotting (total)
Talin [11] = assay: FC-enriched fractionation of HT22 cells, Talin; type: cell-based, mouse (HT22 mouse cell line); conditions: Aβ42O (1 μM in text; 0, 0.25, 2 μM for 0, 2, 4 h in Figure S3 legend)
Summary of the method: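 HT22 cells exposed to Aβ42 oligomers. Cytosolic proteins released with saponin buffer (0.1% saponin, 25 mM HEPES, 75 mM potassium acetate) for 10 min on ice. Remaining membrane/cytoskeletal proteins extracted in 2× SDS sample buffer with sonication to give the focal-contact-enriched fraction. Talin detected by immunoblot with ECL.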

PSD95 = PSD95 staining in DIV21 hippocampal neurons; type: cell-based, mouse; conditions: Aβ42O 1 μM, 2 h, n=4–6 replicates
Summary of the method: (§3)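 Hippocampal neurons from P0 WT or Cofilin+/− pups grown on poly-D-lysine to DIV21, then given Aβ42 oligomers (1 μM, 2 h). Fixed in 4% paraformaldehyde 15 min at RT, serum-blocked, primary antibody (Drebrin or PSD95) overnight at 4°C, secondary 45 min at RT; F-actin stained by rhodamine-phalloidin. Mean intensity measured in spine-containing neurites; n=4–6, ANOVA with Tukey test.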

Drebrin = Drebrin staining in DIV21 hippocampal neurons; type: cell-based, mouse; conditions: Aβ42O 1 μM, 2 h, n=4–6 replicates
Summary of the method: as §3

F-actin = F-actin staining in DIV21 hippocampal neurons; type: cell-based, mouse; conditions: Aβ42O 1 μM, 2 h, n=4–6 replicates
Summary of the method: as §3

focal Vinculin = assay: Focal Vinculin immunostaining in DIV21 primary hippocampal neurons; type: cell-based; conditions: Aβ42O 1 μM, 2 h, n=5 replicates
[12] = test system: Cofilin (phospho-Cofilin); assay: Immunoblot of phospho-Cofilin in primary cortical neurons; type: cell-based, mouse; conditions: Aβ42O 1 μM, 2 h, n=4 replicates
[13] = test system: Cofilin (phospho-Cofilin); assay: Cytosolic phospho-Cofilin in HT22 cells; type: cell-based, mouse (HT22 mouse cell line); conditions: Aβ42O 1 μM; 0, 2, 4 h
Summary of the method: as §1

[14] = HUTS-4 1 : 250, MAB1965 1 : 250, Nox inhibitor 40 nM
[15] = DIV14 Cofilin^+/− cortical neurons

Molecule: [Cl][Mn][Cl] [MnCl2]
- effect on FITC-Aβ42O binding to HT22 cells (HT22 cells [1]): significantly reduced

Molecule: c1ccc(Cn2nnc3c(Sc4nc5ccccc5o4)ncnc32)cc1 [NOX inhibitor]
- prevention of Aβ42O-induced change in Mitosox-Red (HT22 cells [2]; [14]): significantly prevented such changes
- prevention of Aβ42O-induced change in H2DCF (HT22 cells [3]; [14]): significantly prevented such changes
- extent of restoration of JC-1 membrane potential (HT22 cells [4]): not fully restored

Molecule: Cc1c(C)c2c(c(C)c1O)CCC(C)(C(=O)O)O2 (stereo not shown) [Trolox]
- restoration of 14-3-3/SSH1 complexes reduced by Aβ42O (14-3-3/SSH1 complex; prior treatment 30 min, MAB1965 1:250 or Trolox 200 µM): largely restored

Molecule: Aβ42 monomers: freshly solubilized monomer; tested as biotin-Aβ42M
- binding to β1-integrin-Fc, monomers and fibrils ([5]; 5 mM MgCl2, biotin-Aβ42M or biotin-Aβ42F): bound poorly to β1-integrin-Fc

Molecule: FITC-Aβ42O: FITC-Aβ1-42 (American Peptide), oligomer preparation
- FITC-Aβ42O binding to neurons (localisation) [6]: associated with dendrites and dendritic spines

Molecule: amyloid-β protein 1–42 oligomers [Aβ42O]
- effect on surface PrP^c (PrP^c): unaffected
- induction of early (Annexin V) and late (PI) apoptosis (HT22 cells [7]): significant induction of early (Annexin V) and late (PI) apoptosis
- translocation of Cofilin to mitochondria (Cofilin (mitochondrial)): rapidly increased the translocation of Cofilin to mitochondria
- mitochondrial superoxide (Mitosox-Red) (HT22 cells [2]): increased mitochondrial superoxide (Mitosox-Red)
- effect on FC Vinculin, Cofilin^+/− neurons (Vinculin; [15]): did not significantly deplete Vinculin and Talin
- effect on FC-enriched/focal Vinculin, WT primary neurons (Vinculin; DIV14 cortical neurons): saliently reduced FC-enriched but not cytosolic (cyto) Vinculin and Talin; also recorded: depleted focal Vinculin and Talin
- SSH1/Cofilin complexes (SSH1/Cofilin complex): significantly increased SSH1/Cofilin complexes
- effect on FC Talin, Cofilin^+/− neurons (Talin [8]; [15]): did not significantly deplete Vinculin and Talin
- effect on FC-enriched/focal Talin, WT primary neurons (Talin [8]; DIV14 cortical neurons): saliently reduced FC-enriched but not cytosolic (cyto) Vinculin and Talin; also recorded: depleted focal Vinculin and Talin
- ROS levels (H2DCF) (HT22 cells [3]): increased ROS levels
- reduction of FITC-HUTS-4-positive activated β1-integrin (activated β1-integrin): > 50%
- effect on surface TfR [9]: no significant effect on surface TfR
- oligomeric state on SDS-PAGE [10]: contained SDS-resistant dimers, trimers, and tetramers
- binding to β1-integrin-Fc with MnCl2 ([5]; MnCl2 0.5 mM): essentially eliminated Aβ42O binding; also recorded: failed to support Aβ42O binding to β1-integrin-Fc
- binding to β1-integrin-Fc in the absence of cation ([5]; no cation / absence of Mg^2+): did not bind to β1-integrin-Fc; also recorded: minimal binding
- effect on total β1-integrin (β1-integrin): without altering total β1-integrin
- effect on FC-enriched Talin, HT22 cells (Talin [11]): saliently reduced FC-enriched but not cytosolic (cyto) Vinculin and Talin
- effect on PSD95, WT neurons (PSD95; spine-containing neurites): significantly depleted F-actin, Drebrin, and PSD95
- effect on PSD95, Cofilin^+/− neurons (PSD95; Cofilin^+/−): no significant effects
- effect on Drebrin, WT neurons (Drebrin; spine-containing neurites): significantly depleted F-actin, Drebrin, and PSD95
- effect on Drebrin, Cofilin^+/− neurons (Drebrin; Cofilin^+/−): no significant effects
- effect on F-actin, WT neurons (F-actin; spine-containing neurites): significantly depleted F-actin, Drebrin, and PSD95
- effect on F-actin, Cofilin^+/− neurons (F-actin; Cofilin^+/−): no significant effects
- focal Vinculin immunoreactivity in spine-containing dendrites (focal Vinculin): significantly reduced focal Vinculin immunoreactivity
- 14-3-3/SSH1 complexes (14-3-3/SSH1 complex): reduced 14-3-3/SSH1 complexes
- Cofilin dephosphorylation/activation ([12]; WT primary cortical neurons): significantly induced Cofilin dephosphorylation/activation
- Cofilin dephosphorylation in β1-integrin cKO neurons ([12]; β1-integrin cKO neurons (Lenti-Cre-mRFP)): absent in β1-integrin cKO neurons
- phospho-Cofilin in the cytosol [13]: decreasing phospho-Cofilin in the cytosol

Molecule: fibronectin [FN]
- effect on surface PrP^c (PrP^c): unaffected
- effect on surface TfR [9]: modestly, but significantly, increased surface/total transferrin receptor (TfR)
